Source: ChEMBL document CHEMBL4368912, “Discovery and Development of N-[4-(1-Cyclobutylpiperidin-4-yloxy)phenyl]-2-(morpholin-4-yl)acetamide Dihydrochloride (SUVN-G3031): A Novel, Potent, Selective, and Orally Active Histamine H3 Receptor Inverse Agonist with Robust Wake-Promoting Activity” (J Med Chem, 2019)
The source made the active and inactive calls. No cut-off for these calls is given here.

Columns and labels:
[1] = Fraction unbound in rat plasma at 1 uM by equilibrium dialysis; type: ADME, cell-free
In short: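 Rapid equilibrium dialysis of fresh rat, dog or human plasma at a compound concentration of 1.0 µM. Unbound fraction reported as a percentage.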

Cytochrome P450 1A2 = target: T1, Cytochrome P450 1A2 (Homo sapiens, UniProt P05177); test: Inhibition of CYP1A2 (unknown origin); type: ADME
T1 sequence (P05177 whole entry): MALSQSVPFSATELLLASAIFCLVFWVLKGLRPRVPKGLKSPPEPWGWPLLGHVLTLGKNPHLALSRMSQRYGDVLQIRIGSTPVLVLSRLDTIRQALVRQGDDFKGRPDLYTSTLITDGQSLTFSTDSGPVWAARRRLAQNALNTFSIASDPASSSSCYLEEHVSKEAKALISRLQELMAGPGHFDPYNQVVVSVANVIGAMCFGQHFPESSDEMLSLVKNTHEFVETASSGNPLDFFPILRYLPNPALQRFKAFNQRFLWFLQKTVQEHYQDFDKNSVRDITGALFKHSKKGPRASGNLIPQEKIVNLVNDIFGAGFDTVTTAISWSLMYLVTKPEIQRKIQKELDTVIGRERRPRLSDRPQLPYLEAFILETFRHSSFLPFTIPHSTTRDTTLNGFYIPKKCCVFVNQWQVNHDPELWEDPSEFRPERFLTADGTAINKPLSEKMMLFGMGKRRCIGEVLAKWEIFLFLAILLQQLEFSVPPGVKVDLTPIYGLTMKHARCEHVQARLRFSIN

Rattus norvegicus [2] = test: Effect on accumbal dopamine levels in Wistar rat at 100 mg/kg, po by microdialysis; type: ADME, organism-based; settings: in vivo
Cytochrome P450 2D6 = Cytochrome P450 2D6 (Homo sapiens, UniProt P10635); test: Inhibition of CYP2D6 in human liver microsomes using dextromethorphan as substrate after 12 mins in presence of NADPH by LC-MS/MS analysis; type: ADME
Chain of Cytochrome P450 2D6 (P10635 whole entry): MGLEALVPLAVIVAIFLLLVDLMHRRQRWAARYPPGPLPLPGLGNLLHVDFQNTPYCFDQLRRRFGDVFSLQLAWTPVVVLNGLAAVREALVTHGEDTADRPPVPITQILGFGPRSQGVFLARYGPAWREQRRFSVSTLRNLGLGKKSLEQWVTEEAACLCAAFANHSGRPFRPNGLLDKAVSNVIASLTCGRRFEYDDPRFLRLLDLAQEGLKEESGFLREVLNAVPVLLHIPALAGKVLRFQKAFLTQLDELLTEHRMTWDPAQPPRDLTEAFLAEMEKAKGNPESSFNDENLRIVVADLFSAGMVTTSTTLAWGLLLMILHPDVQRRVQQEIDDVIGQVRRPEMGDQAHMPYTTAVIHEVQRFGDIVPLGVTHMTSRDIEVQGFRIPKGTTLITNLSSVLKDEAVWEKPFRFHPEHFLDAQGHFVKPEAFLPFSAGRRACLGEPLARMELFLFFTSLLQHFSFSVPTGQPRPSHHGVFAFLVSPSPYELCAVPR

Cytochrome P450 2E1 = Cytochrome P450 2E1 (Homo sapiens, UniProt P05181); test: Inhibition of CYP2E1 (unknown origin); type: ADME
Chain of Cytochrome P450 2E1 (P05181 whole entry): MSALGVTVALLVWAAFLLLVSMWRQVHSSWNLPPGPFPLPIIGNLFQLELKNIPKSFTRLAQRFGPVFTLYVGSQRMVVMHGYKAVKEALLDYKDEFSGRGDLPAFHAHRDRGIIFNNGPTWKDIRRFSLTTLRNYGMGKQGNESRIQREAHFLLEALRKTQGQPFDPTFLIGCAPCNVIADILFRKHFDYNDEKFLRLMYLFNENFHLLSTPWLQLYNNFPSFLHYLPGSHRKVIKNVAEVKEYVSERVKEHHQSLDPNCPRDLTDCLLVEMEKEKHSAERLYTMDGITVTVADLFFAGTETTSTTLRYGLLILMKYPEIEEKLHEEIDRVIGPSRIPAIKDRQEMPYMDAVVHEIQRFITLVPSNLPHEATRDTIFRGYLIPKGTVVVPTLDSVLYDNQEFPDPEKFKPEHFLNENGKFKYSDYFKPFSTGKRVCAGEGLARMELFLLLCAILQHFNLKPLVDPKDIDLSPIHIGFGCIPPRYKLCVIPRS

[3] = Respiratory toxicity in Wistar rat up to 90 mg/kg, po; type: organism-based; settings: in vivo
In short: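 Respiratory safety was evaluated in rats given single oral doses of 10, 30 and 90 mg/kg.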

[4] = target: Voltage-gated inwardly rectifying potassium channel KCNH2 (Homo sapiens, UniProt Q12809); test: Inhibition of human ERG expressed in HEK293 cells by whole-cell patch clamp assay; type: cell-based
Chain of Voltage-gated inwardly rectifying potassium channel KCNH2 (Q12809 whole entry): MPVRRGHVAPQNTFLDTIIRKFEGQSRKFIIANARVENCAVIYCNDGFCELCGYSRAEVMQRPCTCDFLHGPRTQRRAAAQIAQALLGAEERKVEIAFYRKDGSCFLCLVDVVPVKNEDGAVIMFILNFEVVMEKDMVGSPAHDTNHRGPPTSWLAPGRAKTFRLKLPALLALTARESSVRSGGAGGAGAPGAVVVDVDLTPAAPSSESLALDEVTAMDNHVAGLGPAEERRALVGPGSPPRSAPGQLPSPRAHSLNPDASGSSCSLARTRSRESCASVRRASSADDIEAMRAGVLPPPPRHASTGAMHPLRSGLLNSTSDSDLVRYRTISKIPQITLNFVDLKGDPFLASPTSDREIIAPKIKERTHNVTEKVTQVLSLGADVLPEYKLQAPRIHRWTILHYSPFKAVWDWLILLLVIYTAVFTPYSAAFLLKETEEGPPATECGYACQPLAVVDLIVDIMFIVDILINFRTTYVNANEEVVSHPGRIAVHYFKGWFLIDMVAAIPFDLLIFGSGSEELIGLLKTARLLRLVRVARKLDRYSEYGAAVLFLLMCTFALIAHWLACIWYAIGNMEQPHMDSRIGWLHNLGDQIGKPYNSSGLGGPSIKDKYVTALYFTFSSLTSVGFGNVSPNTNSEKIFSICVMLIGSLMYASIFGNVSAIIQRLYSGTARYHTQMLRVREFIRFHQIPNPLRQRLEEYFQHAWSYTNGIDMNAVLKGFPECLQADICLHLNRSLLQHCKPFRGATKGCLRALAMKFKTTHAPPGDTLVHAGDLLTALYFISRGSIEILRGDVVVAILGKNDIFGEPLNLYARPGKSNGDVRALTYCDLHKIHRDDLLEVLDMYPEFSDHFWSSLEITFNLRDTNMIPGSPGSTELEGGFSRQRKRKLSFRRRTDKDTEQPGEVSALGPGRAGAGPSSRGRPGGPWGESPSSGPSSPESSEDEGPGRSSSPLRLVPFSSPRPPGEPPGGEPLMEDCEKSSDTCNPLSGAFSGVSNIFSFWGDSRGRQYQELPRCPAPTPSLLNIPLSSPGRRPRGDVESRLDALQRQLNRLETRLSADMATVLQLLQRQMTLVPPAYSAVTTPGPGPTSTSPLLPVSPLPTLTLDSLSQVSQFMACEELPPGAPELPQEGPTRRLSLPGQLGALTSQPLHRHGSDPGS

Rattus norvegicus [5] = test: In vivo receptor occupancy at histamine 3 receptor in po dosed Wistar rat frontal cortex after 1 to 24 hrs by LC-MS/MS analysis; type: functional
[6] = Clearance in Wistar rat at 1 mg/kg, iv by LC-MS/MS analysis; type: ADME, organism-based; settings: in vivo
In short: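 Fasted male Wistar rats dosed i.v. in water for injection at 2 mL/kg. Clearance and half-life derived from the i.v. plasma profile.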

[7] = AUC (0 to 24 hrs) in Wistar rat at 1 mg/kg, iv by LC-MS/MS analysis; type: ADME, organism-based; parameters: time < 24 hr, dose 1 mg/kg, route intravenous; settings: Wistar, in vivo
In short: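 Fasted male Wistar rats; compound in water for injection, given i.v. (2 mL/kg) or p.o. (10 mL/kg). Plasma exposure measured as AUC0-24hr.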

[8] = Mutagenicity in Salmonella typhimurium TA1537 in presence of metabolic activation by Ames test; type: toxicity; settings: salmonella enterica subsp. enterica serovar typhimurium
[9] = Mutagenicity in Escherichia coli WP2 in presence of metabolic activation by Ames test; type: toxicity
In short: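 Reverse-mutation test in Salmonella typhimurium TA1537, TA1535, TA98 and TA100 and in E. coli WP2 uvrA, run with and without metabolic activation.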

Cytochrome P450 2A6 = target: T2, Cytochrome P450 2A6 (Homo sapiens, UniProt P11509); test: Inhibition of CYP2A6 (unknown origin); type: ADME
T2 sequence (P11509 whole entry): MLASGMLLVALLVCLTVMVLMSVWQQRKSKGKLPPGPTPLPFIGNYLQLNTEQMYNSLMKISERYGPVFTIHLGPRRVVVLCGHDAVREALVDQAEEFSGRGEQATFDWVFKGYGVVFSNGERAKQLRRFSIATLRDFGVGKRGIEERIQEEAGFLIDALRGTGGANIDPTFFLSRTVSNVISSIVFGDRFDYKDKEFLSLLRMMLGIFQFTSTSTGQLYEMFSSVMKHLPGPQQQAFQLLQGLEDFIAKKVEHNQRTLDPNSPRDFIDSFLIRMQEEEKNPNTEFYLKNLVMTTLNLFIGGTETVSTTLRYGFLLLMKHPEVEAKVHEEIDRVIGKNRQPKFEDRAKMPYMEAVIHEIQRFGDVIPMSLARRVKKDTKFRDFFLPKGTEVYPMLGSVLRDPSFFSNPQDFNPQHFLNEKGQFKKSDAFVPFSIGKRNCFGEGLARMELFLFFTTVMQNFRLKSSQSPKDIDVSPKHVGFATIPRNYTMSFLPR

Rattus norvegicus [10] = test: In vivo inverse agonist activity at histamine 3 receptor in rat assessed as inhibition of RAMH-induced dipsogenia at 0.3 to 10 mg/kg, po measured after 3 days; type: functional, organism-based
In short: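 Male rats were dosed orally with 0.3, 0.5, 0.7, 1, 3 or 10 mg/kg (vehicle 1 mL/kg), then given (R)-α-methylhistamine 2.5 mg/kg s.c. Read-out was water intake (mL), reported as mean ± SEM.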

Rattus norvegicus [11] = test: Induction of wake promoting activity in orexin-B-saporin lesioned Wistar rat assessed as decrease in REM sleep time at 10 to 30 mg/kg, po dosed 15 mins before start of dark phase; type: functional, organism-based
In short: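 Rats carried epidural frontal-cortex EEG screws, nuchal EMG leads, and bilateral lateral hypothalamic orexin-B-saporin (490 ng/0.8 µl). After at least 3 weeks' recovery, they were dosed 15 min before lights-off in a crossover design with a 1-week washout. Wake, NREM and REM time was totalled over 3 h. DREM was scored as REM after ≥60 s wake. Dunnett's test was used.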

[12] = Lipophilicity, log D of the compound at pH 7.4; type: physicochemical; settings: buffer
[13] = Toxicity in dog assessed as effect on heart rate at 10 to 25 mg/kg, po; type: organism-based, Canis lupus familiaris; settings: in vivo
In short: (§1)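 Male dogs received oral doses of 10, 18 and 25 mg/kg. Body weight, body temperature, blood pressure, heart rate and ECG were monitored.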

[14] = Toxicity in dog assessed as effect on blood pressure at 10 to 25 mg/kg, po; type: organism-based, Canis lupus familiaris; settings: in vivo; in short: as §1
[15] = Clearance in Beagle dog at 1 mg/kg, iv by LC-MS/MS analysis; type: ADME, organism-based, Canis lupus familiaris; settings: in vivo

Cl.Cl.O=C(CN1CCOCC1)Nc1ccc(OC2CCN(C3CCC3)CC2)cc1
fraction unbound at 1 µM [1]: 0.37
IC50 (Cytochrome P450 1A2): > 45 µM
Activity (Rattus norvegicus [2]): Non-Toxic
IC50 (Cytochrome P450 2D6): > 45 µM
IC50 (Cytochrome P450 2E1): > 10 µM
Activity [3]: Non-Toxic
IC50 [4]: > 10 µM
ED50 (Rattus norvegicus [5]): 0.24 mg/kg
ED80 (Rattus norvegicus [5]): 3.05 mg/kg
Occ (Rattus norvegicus [5]): Dose-dependent effect
clearance [6]: 63 mL/min/kg
AUC(0-t) at 24 h [7]: 263 ng·h/mL
Activity [8]: Non-Toxic
Activity [9]: Non-Toxic
IC50 (Cytochrome P450 2A6): > 45 µM
inhibition (Rattus norvegicus [10]): Active
Activity (Rattus norvegicus [11]): Active
logD [12]: 0.4
Activity [13]: Non-Toxic
Activity [14]: Non-Toxic
clearance [15]: 36 mL/min/kg
